CHO parental Ca: counter-screen for OX1R antagonists: effect in parental CHO cells | parental CHO-K1, ATP-induced calcium, Fluo-8 fluorescence | inhibition, % at 5.6 µM | hit rate 0.63% among 330,000 | AID 463079;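 active means inhibition above that plate's mean sample inhibition plus 3 SD, cut at about 26% in these data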;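 further: 0% = ATP-challenged DMSO wells and 100% = DMSO wells without ATP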
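Material: Parental CHO cells | Reagent: ATP | Compound dosing: Single nominal dose of 5.6 µM per compound | Detection: Intracellular calcium via Fluo-8 no-wash fluorescent dye | Read-out: % inhibition of ATP-induced calcium mobilization | Benchmarks: Low control ATP plus DMSO, high control DMSO only | Replicates: Singlicate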
TAAR1 antag: human TAAR1 antagonism. AID 624466. Q96RJ0. hit rate 1.5% among 360,000. CHO RD-HGA16 TAAR1, Fluo-8 calcium fluorescence, antagonist. inhibition, % at 3 µM;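 active means inhibition above a per-plate cutoff, the mean inhibition of test compounds on that plate plus 3 SD, cut at about 49% in these data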;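 further: 0% = DMSO plus EC80 beta-PEA response and 100% = DMSO alone without agonist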
Target sequence (Q96RJ0 whole entry, looked up): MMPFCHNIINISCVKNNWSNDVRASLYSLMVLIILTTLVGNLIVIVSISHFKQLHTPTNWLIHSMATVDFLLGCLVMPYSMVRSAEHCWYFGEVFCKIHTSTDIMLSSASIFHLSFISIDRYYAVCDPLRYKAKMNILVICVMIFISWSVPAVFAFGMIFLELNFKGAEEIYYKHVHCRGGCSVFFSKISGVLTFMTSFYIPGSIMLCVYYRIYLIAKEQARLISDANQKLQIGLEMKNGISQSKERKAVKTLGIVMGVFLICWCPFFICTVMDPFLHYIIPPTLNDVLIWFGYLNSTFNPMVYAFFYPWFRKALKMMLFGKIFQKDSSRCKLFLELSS
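Material: CHO RD-HGA16 cells bearing hTAAR1; compound dosing: one-point dosing, 3 µM nominal final; schedule: dye loading 75 min at 37 °C, then 30 min room temperature; measured by: calcium fluorescence with Fluo-8; control set: vehicle and agonist controls; replication: n of 1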
TAAR1 ag: agonists of human TAAR1. CHO RD-HGA16 TAAR1, Fluo-8 calcium fluorescence; vehicle wells 0%, saturating PEA agonist 100%. activation, % at 3 µM. hit rate 0.99% among 360,000. Q96RJ0. AID 624467;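 active means activation above the mean activation of all test compounds in the run plus 3 SD, cut at about 38% in these data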
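Test system: RD-HGA16 (CHO) cells co-expressing Gα16 and hTAAR1; dosing: one-point dosing at 3 µM (nominal); timing: 17-24 h seeding, 75 min 37 °C dye, 30 min RT; signal: kinetic Fluo-8 calcium fluorescence; read-out basis: % activation relative to PEA EC100 response; controls: DMSO and PEA EC100; replicates: n 1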
OX1R antag-1: antagonists of human orexin 1 receptor (OX1R); O43613; OX1R-expressing cells, FRET antagonist read-out; inhibition, % at 6.6 µM; hit rate 1.8% among 330,000; in the data active means inhibition mostly above about 38%, no sharp cut-off; inactive means mostly below about 40%;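 further: 0% = agonist challenge alone and 100% = reference antagonist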
OX1R antag-2: blocks the human orexin 1 receptor | O43613 | CHO/OX1R cells, Fluo-8 calcium fluorescence, orexin A | inhibition, % at 5 µM | hit rate 0.43% among 330,000 | AID 434989;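 active means inhibition above its plate's threshold, mean inhibition of all tested compounds on the plate plus 3 SD, cut at about 37% in these data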;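 further: 0% = orexin A challenge wells and 100% = SB-334867-A antagonist wells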
TAAR1 ag conf: human TAAR1 agonism, confirmed. AID 651783. CHO RD-HGA16 TAAR1, Fluo-8 calcium fluorescence; scaled: DMSO 0%, maximal phenethylamine 100%. activation, % at 3 µM. hit rate 82% among 2,400. shares compounds with TAAR1 ag;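 active means activation above a cutoff set at the run's mean compound activation plus 3 SD, cut at about 39% in these data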
Ga16 nonsel ag: nonselective agonist in parental cells, TAAR1 agonist counter-screen; shares compounds with TAAR1 ag; CHO-Ga16 parental, Fluo-8 calcium fluorescence; normalized to maximal ATP response, DMSO zero; activation, % at 3 µM; hit rate 50% among 2,400;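 active means activation above the run cutoff, the mean activation over all tested wells plus 3 SD, cut at about 12% in these data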;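 further: 0% = DMSO wells and 100% = maximal ATP response on the peak over basal ratio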
TAAR1 desens: TAAR1 response desensitization, agonist counter-screen | shares compounds with TAAR1 ag | CHO RD-HGA16 hTAAR1, Fluo-8 calcium, beta-PEA response inhibition | inhibition, % at 3 µM | hit rate 46% among 2,400 | AID 651951;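 active means inhibition above the run cutoff, the mean inhibition of all test compounds plus 3 SD, cut at about 49% in these data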;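 further: beta-PEA stimulus applied at its EC80; loss of beta-PEA calcium signal after compound pretreatment read as receptor desensitization; 0% = DMSO with beta-PEA at EC80 and 100% = DMSO alone without agonist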
Ga16 antag count: counter-screen for TAAR1 agonists: nonselective Ga16 antagonists; inhibition, % at 3 µM; CHO-Ga16 ATP-induced calcium, Fluo-8 fluorescence; shares compounds with TAAR1 ag; AID 651952; hit rate 39% among 2,400;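 active means inhibition above the plate's mean compound inhibition plus 3 SD, computed per plate, cut at about 22% in these data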;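 further: 0% = EC80 ATP with DMSO and 100% = DMSO wells without ATP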
An asterisk follows results filed as active; . = no result shown. Most compounds without a hit are left out; they make up all but 3.9% or so of the library.

SMILES	CHO parental Ca	TAAR1 antag	TAAR1 ag	OX1R antag-1	OX1R antag-2	TAAR1 ag conf	Ga16 nonsel ag	TAAR1 desens	Ga16 antag count
CC(C)c1cc(C(=O)NCCc2cccs2)c(N)s1	.	.	.	.	.	.	3	.	10
CC1=NOC(=O)/C1=C\c1ccc(-c2ccccc2Br)o1	.	75*	46*	.	.	32	29*	56*	65*
O=c1[nH]cc(NCCc2ccccc2)c(=O)[nH]1	-21	.	.	16	-11	.	0	.	16
Cc1ccccc1NC(=S)NCCc1ccccc1	-7	-13	49*	0	-7	82*	2	39	3
c1ccc(SCCOCCN2CCOCC2)cc1	-10	-2	0	5	-16	.	.	.	.
CC(C)[C@H](NS(=O)(=O)c1ccc(F)cc1F)C(=O)N1CCC[C@H]1C(=O)NCCc1ccccc1Cl	.	64*	49*	.	.	76*	1	86*	11
OC[C@@H]1CN(CCN2CCOCC2)C[C@H](n2cnc3c(NC4CCCC4)ncnc32)O1	.	-18	3	.	.	.	.	.	.
Cc1ccc(C)c(C(Nc2ccccc2)c2ccc3ccc(C)nc3c2O)c1 (stereo unspecified)	.	10	2	.	.	.	.	.	.
C=CCNc1nc(-c2ccccc2)nc(-n2ccnc2)n1	-6	24	46*	14	-25	-4	-1	0	11
CCN(C[C@H]1N[C@@](C)(C(=O)OC)[C@H]2C(=O)N(C)C(=O)[C@@H]12)C(=O)C1CCCCC1	-9	-26	8	4	2	.	.	.	.
COc1ccc(Nc2ncc(C(=O)O)c3ccccc23)cc1	-9	4	0	8	-1	.	.	.	.
C[n+]1c2cc(N)ccc2cc2ccc(N)cc21	.	15	82*	.	.	103*	123*	24	42*
CN(/N=C/c1ccc(-c2ccc([N+](=O)[O-])cc2)o1)c1ccccc1	53*	68*	66*	28	60*	44*	71*	63*	74*
O=[N+]([O-])c1ccc(-c2ccc(/C=N/Nc3nc(NCc4ccccc4)nc(N4CCOCC4)n3)o2)cc1	12	39	20	12	1	.	.	.	.
Cc1ccc(/C=N/NC(=O)c2nnn(-c3nonc3N)c2-c2cccs2)cc1	-28	78*	131*	9	-64	129*	96*	79*	43*
CCCCNc1c(-c2ccc(Sc3ccc(OC)cc3)cc2)nc2cc(C)ccn12	39	24	6	16	55	.	.	.	.
CN(C)CCCN=c1cc(-c2ccccc2)oc2ccc(Cl)cc12	.	12	4	.	.	.	.	.	.
NC(=O)c1c(N)[nH]c(C(=O)c2ccccc2)c1-c1ccccc1	.	-11	7	.	.	.	.	.	.
CCCOc1ccc(F)cc1-c1cc(C(=O)Nc2ccccc2)[nH]n1	.	44	2	.	.	.	.	.	.
CCOc1ccc(CCNC(=O)CCCn2nc(C)c3c(C)n(-c4ccccc4)nc3c2=O)cc1	-38	-20	-2	13	-33	.	.	.	.
CC(C)CC(C(=O)N1CCc2ccccc2C1)N1C(=O)c2ccccc2C1=O (stereo unspecified)	-23	37	75*	28	-30	77*	3	65*	15

From PubChem
